The test system of one assay is NCI-H460. Put plainly: Cytotoxicity against human NCI-H460 cells after 48 hrs by MTT assay. Conditions: NCI-H460, 48 h. It counts as functional, cell-based. Summed up:
(§1)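 Cells kept in RPMI-1640 with 10% FBS, seeded at 1.0 × 10^ cells per well and exposed to graded compound for 48 h at 37 °C in 5% CO2. MTT (5 mg/mL solution) was then added for 4 h, formazan dissolved in DMSO, and OD read at 570 nm. Tests were run in triplicate, and IC50 was derived from mean OD versus concentration curves.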

A further assay deals with HL-60. Briefly: Cytotoxicity against human HL60 cells after 48 hrs by MTT assay. It counts as functional, cell-based. Conditions: HL-60, 48 h. In outline:
as §1
Background: Formazan colour is commonly taken as a measure of viable cells.

Assay [1] addresses Nucleic Acid. Put plainly: Binding affinity to G-quadruplex DNA Pu27 assessed as inhibition of hybridization with complementary strand after 3 mins by PCR-stop assay. In kind it is nucleic-acid assay. Summed up:
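Taq polymerase-stop on Pu27 with its complementary strand, each oligomer 10 μM, in 1× PCR buffer with 0.16 mM dNTP, 2.5 U Taq and graded compound. Cycling was 94 °C 3 min, then 30 cycles of 94 °C 30 s, […] 30 s, 72 °C 30 s. Products were run on 15% nondenaturing PAGE in TBE and silver stained. IC50 was taken for inhibition of amplification.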

The test system of assay [2] is Nucleic Acid. Put plainly: Binding affinity to biotinylated-duplex DNA at 20 uM by SPR assay. It counts as nucleic-acid assay. A general note: SPR reads the build-up and loss of mass on a sensor chip optically.
Assay [3] addresses Nucleic Acid. Briefly: Binding affinity to biotinylated-telomeric G-quadruplex DNA HTG21 by SPR assay. In kind it is nucleic-acid assay. Summed up: (§2)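 SPR with biotinylated DNA captured to about 1000 RU in flow cells 1 and 2, the third left blank as reference. Running buffer was 50 mM Tris-HCl pH 7.2, 100 mM KCl. Ligand at 0.3125–10 μM was injected for 150 s association and 300 s dissociation at 25 °C, with 1 M NaCl regeneration. Blank-subtracted sensorgrams were fitted with a Langmuir kinetic model.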

Assay [4] has as its target Nucleic Acid. Briefly: Binding affinity to biotinylated-c-myc G-quadruplex DNA FPu18T by SPR assay. In kind it is nucleic-acid assay. In outline:
as §2

Assay [5] has as its system Nucleic Acid. Put plainly: Binding affinity to c-myc G-quadruplex DNA FPu18T assessed as change in melting temperature at 1 uM by FRET-melting assay in presence of excess duplex oligomer ds26. It counts as nucleic-acid assay. In outline:
(§3)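 FRET melting of FAM/TAMRA-labelled oligonucleotides (FPu18T, F21T or duplex F10T), each 0.2 μM, with compound 1.0 μM in 10 mM Tris-HCl pH 7.2 containing KCl. For competition, excess ds26 duplex (3 or 10 μM) was added.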

In assay [6] the test system is Nucleic Acid. Briefly: Binding affinity to duplex DNA F10T assessed as change in melting temperature at 1 uM by FRET-melting assay. It counts as nucleic-acid assay. Summed up: as §3
Assay [7] deals with Nucleic Acid. Briefly: Binding affinity to human telomeric G-quadruplex DNA F21T assessed as change in melting temperature at 1 uM by FRET-melting assay. In kind it is nucleic-acid assay. In outline:
as §3

Assay [8] relates to Nucleic Acid. Put plainly: Binding affinity to c-myc G-quadruplex DNA FPu18T assessed as change in melting temperature at 1 uM by FRET-melting assay. In kind it is nucleic-acid assay. Summed up:
as §3

For the next assay, the system named is ECV-304. Briefly: Cytotoxicity against human ECV304 cells after 48 hrs by MTT assay. In kind it is cell-based. Conditions: ECV-304, 48 h. In outline: as §1
A further assay has as its system HepG2. Put plainly: Cytotoxicity against human HepG2 cells after 48 hrs by MTT assay. Conditions: HepG2, 48 h. In kind it is functional, cell-based. In outline: as §1
The subject of assay [9] is Nucleic Acid. Put plainly: Binding affinity to biotinylated-telomeric G-quadruplex DNA HTG21 at 20 uM by SPR assay. In kind it is nucleic-acid assay.
Assay [10] deals with Nucleic Acid. Briefly: Binding affinity to biotinylated-c-myc G-quadruplex DNA FPu18T at 20 uM by SPR assay. In kind it is nucleic-acid assay.
Assay [11] concerns Nucleic Acid. Put plainly: Binding affinity to c-myc G-quadruplex DNA FPu18T assessed as conformational changes at 25 uM by CD spectrophotometric analysis in absence of K+ ions. It counts as nucleic-acid assay. Summed up: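 CD spectra of Pu18 (5 μM) with ligand at 25 μM in 10 mM Tris-HCl pH 7.2 with no KCl. Samples were annealed from 95 °C and held at 4 °C for ≥6 h. Spectra were recorded over 220–450 nm with 1 nm bandwidth, averaging two scans.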

Assay [12] concerns Nucleic Acid. Put plainly: Binding affinity to c-myc G-quadruplex DNA FPu18T assessed as change in CD spectra at 25 uM by CD spectrophotometric analysis in presence of 100 mM K+ ions. It counts as nucleic-acid assay. Summed up: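 CD spectra of Pu18 (5 μM) with ligand at 25 μM in 10 mM Tris-HCl pH 7.2 plus 100 mM KCl. Samples were heated to 95 °C, slowly cooled and held at 4 °C for ≥6 h. Spectra were recorded over 220–450 nm with 1 nm bandwidth and 0.5 s per point, averaging two scans.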

A further assay concerns CA46. Briefly: Decrease in c-myc expression in promoter element P1 and P2-deficient human CA46 cells by RT-PCR analysis. It counts as functional, cell-based. Summed up: (§4)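 Ramos or CA46 cells were seeded at 100,000 per well and treated for 4 days with 1, 2.5, 5 or 10 μM compound or DMSO. Total RNA was extracted in Redzol and reverse-transcribed with oligo dT18 at 42 °C for 1 h. c-myc (91 bp) and β-actin (541 bp) were PCR-amplified and run on 1% agarose. Densitometry values were normalized to β-actin.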

The subject of assay [13] is Ramos. Briefly: Suppression of c-myc mRNA level in human Ramos cells expressing NHE III1 at 10 uM by RT-PCR analysis. In kind it is functional, cell-based. Summed up:
as §4

Assay [14] deals with Ramos. Put plainly: Decrease in c-myc expression in human Ramos cells expressing NHE III1 at 2.5 uM by RT-PCR analysis. It counts as functional, cell-based. Summed up: as §4
Assay [15] concerns Nucleic Acid. Put plainly: Selectivity ratio of Kd for biotinylated-telomeric G-quadruplex DNA HTG21 to Kd for biotinylated-c-myc G-quadruplex DNA FPu18T. It counts as nucleic-acid assay. Summed up: as §2

Results on eight compounds are retold here after ChEMBL document CHEMBL2029283, “Disubstituted 1,8-dipyrazolcarbazole derivatives as a new type of c-myc G-quadruplex binding ligands” (Bioorg Med Chem, 2012).

The source made the active and inactive calls. The rule behind the calls is not given here. Where only a bound is given, the exact number is not on record here.

By IC50 is commonly meant the concentration needed to halve the response being measured. For orientation: Kd means the equilibrium constant for the complex coming apart. A high value points to a looser complex. What is called ΔTm is the shift of the melting midpoint relative to a reference. On to `CCN(CC)CC(=O)Nc1cc(-n2cccn2)c2[nH]c3c(-n4cccn4)cc(NC(=O)CN(CC)CC)cc3c2c1`, for which the IC50 in the assay on NCI-H460 was 2.5 µM; with HL-60, 2 µM; at Nucleic Acid [1] it was over 20 µM; in the assay on ECV-304 it was 22.8 µM; with HepG2, 3 µM. The result in the assay with Nucleic Acid [2] was inactive. Also, the Kd on Nucleic Acid [3] is 6.86 µM; at Nucleic Acid [4] it was 2.03 µM. For the same compound, the outcome in the assay on Nucleic Acid [5] was Active. The figures for the ΔTm in the assay on Nucleic Acid [6], with Nucleic Acid [7] and in the assay on Nucleic Acid [8] were 0.6 °C, 3.6 °C and 7.4 °C, respectively.

Take `O=C(CN1CCCCC1)Nc1cc(-n2cccn2)c2[nH]c3c(-n4cccn4)cc(NC(=O)CN4CCCCC4)cc3c2c1`: the IC50 is 3.3 µM in the assay on NCI-H460; 2.4 µM in the assay on HL-60; over 20 µM on Nucleic Acid [1]; 27.3 µM in the assay on ECV-304; 5.6 µM in the assay on HepG2. Moreover, the outcome with Nucleic Acid [2] was inactive. The results for the dissociation constant (Kd) at Nucleic Acid [3] and on Nucleic Acid [4] were 8.07 µM and 1.46 µM, respectively. For the same compound, the result in the assay with Nucleic Acid [5] was Active. The ΔTm in the assay with Nucleic Acid [6] is 0.1 °C; in the assay with Nucleic Acid [7] it was 4 °C; in the assay on Nucleic Acid [8] it was 5.5 °C.

On to `O=C(CCN1CCOCC1)Nc1cc(-n2cccn2)c2[nH]c3c(-n4cccn4)cc(NC(=O)CCN4CCOCC4)cc3c2c1`, for which the IC50 with NCI-H460 is 2.8 µM; in the assay on HL-60 it was 1.7 µM; at Nucleic Acid [1] it was over 20 µM; in the assay on ECV-304, 26.2 µM; in the assay with HepG2 it was 6.9 µM. Besides, the result with Nucleic Acid [9], in the assay with Nucleic Acid [10] and in the assay with Nucleic Acid [2] was inactive. Besides, the outcome in the assay on Nucleic Acid [5] was Active. For the same compound, the ΔTm in the assay with Nucleic Acid [6] was 0.3 °C; in the assay on Nucleic Acid [7] it was 4.2 °C; with Nucleic Acid [8], 7.3 °C.

For `O=C(CN1CCOCC1)Nc1cc(-n2cccn2)c2[nH]c3c(-n4cccn4)cc(NC(=O)CN4CCOCC4)cc3c2c1`, the half-maximal inhibitory concentration (IC50) with NCI-H460 is 3.9 µM; in the assay on HL-60 it was 3.9 µM; at Nucleic Acid [1], over 20 µM; in the assay with ECV-304 it was 29.3 µM; in the assay on HepG2 it was 6.1 µM. In addition, the outcome with Nucleic Acid [9], in the assay on Nucleic Acid [10] and in the assay on Nucleic Acid [2] was inactive. In the assay on Nucleic Acid [5], the outcome was Active. For the same compound, the ΔTm was found to be 0.2 °C in the assay with Nucleic Acid [6], 1.2 °C in the assay on Nucleic Acid [7] and 4.4 °C in the assay with Nucleic Acid [8].

Take `O=C(CN1CCCC1)Nc1cc(-n2cccn2)c2[nH]c3c(-n4cccn4)cc(NC(=O)CN4CCCC4)cc3c2c1`: the IC50 in the assay with NCI-H460 stood at 2.7 µM; in the assay on HL-60 it was 1.9 µM; on Nucleic Acid [1], 5.2 µM; with ECV-304, 22.2 µM; with HepG2 it was 2.7 µM. Also, the outcome with Nucleic Acid [2] was inactive. For the same compound, the equilibrium dissociation constant (Kd) on Nucleic Acid [3] turned out to be 2.97 µM; on Nucleic Acid [4], 0.694 µM. The result in the assay on Nucleic Acid [5] was Active. In addition, the ΔTm worked out at 0.3 °C with Nucleic Acid [6], 6.3 °C in the assay on Nucleic Acid [7] and 9.3 °C in the assay with Nucleic Acid [8].

Consider `O=C(CCN1CCCCC1)Nc1cc(-n2cccn2)c2[nH]c3c(-n4cccn4)cc(NC(=O)CCN4CCCCC4)cc3c2c1`, for which the concentration for half-maximal inhibition (IC50) was 2.7 µM in the assay with NCI-H460; 1.2 µM in the assay with HL-60; 4.9 µM on Nucleic Acid [1]; 25 µM in the assay with ECV-304; 5.1 µM in the assay on HepG2. Further, the outcome with Nucleic Acid [11], in the assay with Nucleic Acid [12], with Nucleic Acid [5], in the assay with Ramos [13] and with Ramos [14] was Active. Moreover, the outcome in the assay with Nucleic Acid [2] and with CA46 was inactive. In addition, the figures for the Kd at Nucleic Acid [3] and at Nucleic Acid [4] were 1.88 µM and 0.135 µM, respectively. Also, the shift in melting temperature (ΔTm) turned out to be 0.3 °C in the assay with Nucleic Acid [6], 9.7 °C in the assay with Nucleic Acid [7] and 12.1 °C in the assay on Nucleic Acid [8].

For `O=C(CCN1CCCC1)Nc1cc(-n2cccn2)c2[nH]c3c(-n4cccn4)cc(NC(=O)CCN4CCCC4)cc3c2c1`, the 50% inhibitory concentration (IC50) with NCI-H460 amounted to 3.5 µM; in the assay with HL-60, 2.2 µM; at Nucleic Acid [1], 3.6 µM; in the assay with ECV-304, 25.2 µM; in the assay with HepG2 it was 4.2 µM. For the same compound, the outcome with Nucleic Acid [12] and in the assay on Nucleic Acid [5] was Active. Moreover, the Ratio in the assay with Nucleic Acid [15] is over 20. In the assay on Nucleic Acid [2], the result was inactive. The Kd on Nucleic Acid [3] turned out to be 2.64 µM; on Nucleic Acid [4], 0.131 µM. Further, the ΔTm in the assay on Nucleic Acid [6] turned out to be 0.5 °C; with Nucleic Acid [7] it was 10.7 °C; with Nucleic Acid [8], 15.1 °C.

As to `CCN(CC)CCC(=O)Nc1cc(-n2cccn2)c2[nH]c3c(-n4cccn4)cc(NC(=O)CCN(CC)CC)cc3c2c1`, the concentration for half-maximal inhibition (IC50) was 2.6 µM in the assay with NCI-H460; 1.9 µM with HL-60; 6.3 µM at Nucleic Acid [1]; 23.3 µM in the assay with ECV-304; 2.7 µM with HepG2. Further, the outcome with Nucleic Acid [12] and in the assay on Nucleic Acid [5] was Active. In the assay with Nucleic Acid [2], the result was inactive. Besides, the equilibrium dissociation constant (Kd) was determined as 2.59 µM on Nucleic Acid [3] and 0.233 µM on Nucleic Acid [4]. In addition, the ΔTm was 0.3 °C with Nucleic Acid [6], 11.9 °C with Nucleic Acid [7] and 18.1 °C in the assay on Nucleic Acid [8].
